Calls of active or inactive are those of the source.

Data set [1] in a line: Cmax in Sprague-Dawley rat at 20 mg/kg, iv administered as single dose by HPLC analysis. Particulars: in vivo. In kind it is ADME, organism-based. Details: dose 20 mg/kg, route intravenous. The essentials:
(§1)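 Rats fasted overnight, then given one 20 mg/kg dose either iv or po. Blood was collected and centrifuged at once to obtain plasma. Plasma drug levels were measured by HPLC, and PK parameters were derived from the concentration-time data.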

Data set [2] deals with HeLa. Put plainly: Cell cycle arrest in human HeLa cells assessed as decrease in S-phase at 0.5 to 1 uM after 24 hrs by propidium iodide-staining based flow cytometric analysis. The data set is classed as functional. The essentials: (§2)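 Cells were seeded at 5 × 10^5 cells/mL. At 24 h after plating they were treated with increasing concentrations for 24 h, washed in PBS, and fixed in ice-cold 70% ethanol for at least 24 h. They were stained with propidium iodide plus RNase A for 30 min at 37 °C and analysed by flow cytometry for phase distribution.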
(Flow cytometry measures light scatter and fluorescence of single cells or particles in a stream.)

The subject of data set [3] is T47D. In words: Growth inhibition of human T47D cells after 72 hrs by CCK8 assay. In kind it is functional, cell-based. The essentials: (§3)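 Cells were seeded at 2000–3000 per well and grown 24 h in serum-containing medium. They were then exposed to serially diluted compound for 72 h at 37 °C, 5% CO2. CCK8 reagent was added for 1–4 h and absorbance read at 450 nm. Inhibition = (AC − AS)/(AC − Ab) × 100%. IC50 is the average of at least three independent determinations.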

The target of data set [4] is PI3-kinase p110-delta/p85-alpha (Homo sapiens) (UniProt P27986+O00329). Put plainly: Inhibition of full length recombinant human PI3K p110delta/p85alpha at 1 uM relative to control. In kind it is protein-complex assay. The essentials:
(§4)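 Eurofins KinaseProfiler panel with compound at a single 1 μM concentration. ATP at the Km of each kinase. Result is % inhibition, mean of two independent experiments.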

The species entered for data set [5] is Homo sapiens. Put plainly: Inhibition of mTORC1 in human T47D cells assessed as reduction in 4E-BP1 phosphorylation at Thr37/46 residues at 0.25 to 0.5 uM by Western blot analysis. The data set is classed as cell-based. In outline: (§5)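 Cells treated with the indicated concentrations, then whole-cell lysates immunoblotted. mTORC1 activity read as S6 and 4E-BP1 phosphorylation; mTORC2 activity read as AKT Ser473 phosphorylation. Blocking in 5% skim milk, primary antibodies at 4 °C overnight, peroxidase-conjugated secondary, ECL detection.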
In general terms: In western blotting, separated proteins are transferred to a membrane and probed.

Data set [6] relates to Mus musculus. Put plainly: Down regulation of AKT phosphorylation at Ser473 residues in human T47D cells xenografted in BALB/c nude mouse administered via oral gavage after 3 weeks by hematoxylin and eosine staining based light microscopic assay. In kind it is functional, cell-based. In outline: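 Tumours from the oral 3-week T-47D xenograft study were formalin-fixed, paraffin-embedded and cut into 5 μm sections. Sections were deparaffinized, rehydrated and incubated overnight at 4 °C with phospho-specific primary antibody at 1:100. Biotin secondary was applied for 1 h at room temperature, then ABC-peroxidase/DAB with hematoxylin counterstain. Sections were viewed by light microscopy.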

The species entered for data set [7] is Homo sapiens. In words: Inhibition of mTORC1 in human MDA-MB-231 cells assessed as reduction in 4E-BP1 phosphorylation at Thr37/46 residues at 0.25 to 0.5 uM by Western blot analysis. In kind it is cell-based. In outline:
as §5

For data set [8], the species on record is Homo sapiens. Put plainly: Inhibition of full length recombinant human PI3K p110alpha/p65alpha at 1 uM relative to control. In outline: as §4
Data set [9] relates to HeLa. In words: Inhibition of mTORC1 in human HeLa cells assessed as reduction in 4E-BP1 phosphorylation at Thr37/46 residues at 0.5 to 1 uM by Western blot analysis. In kind it is cell-based. In outline:
as §5

Data set [10] is described as follows: Half life in Sprague-Dawley rat at 20 mg/kg, po administered as single dose by HPLC analysis. The data set is classed as ADME, organism-based. Conditions: in vivo. The essentials: as §1
Data set [11] in a line: Oral bioavailability in Sprague-Dawley rat at 20 mg/kg administered as single dose by HPLC analysis. The data set is classed as ADME, organism-based. Particulars: in vivo. The essentials: (§6)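 Rats fasted overnight, then given a single 20 mg/kg dose either iv or po. Blood collected and centrifuged immediately to obtain plasma. Plasma drug levels measured by HPLC, and pharmacokinetic parameters derived from both routes.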

The test system of data set [12] is Mus musculus. In words: Up regulation of LC3B levels in human T47D cells xenografted in BALB/c nude mouse administered via oral gavage after 3 weeks by hematoxylin and eosine staining based light microscopic assay. The data set is classed as functional, cell-based. In outline: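 Tumors taken from daily-dosed T-47D xenograft mice, formalin-fixed and paraffin-embedded, cut into 5 μm sections. Sections deparaffinized, rehydrated, and incubated overnight at 4 °C with anti-LC3B at 1:100. Then biotin-labeled secondary for 1 h at room temperature, ABC-peroxidase with DAB, hematoxylin counterstain. Read by light microscopy.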
A general note: Xenograft models place foreign cells or tissue in a host animal.

Data set [13] is described as follows: MRT (0 to infinity) in Sprague-Dawley rat at 20 mg/kg, po administered as single dose by HPLC analysis. Conditions: in vivo. In kind it is ADME, organism-based. In outline: as §6
Data set [14] is described as follows: Tmax in Sprague-Dawley rat at 20 mg/kg, po administered as single dose by HPLC analysis. In kind it is ADME, organism-based. Particulars: in vivo. The essentials:
as §6

Data set [15] has as its system MDA-MB-231. In words: Cell cycle arrest in human MDA-MB-231 cells assessed as decrease in S-phase at 0.25 to 0.5 uM after 24 hrs by propidium iodide-staining based flow cytometric analysis. The data set is classed as functional. The essentials: as §2
Data set [16] relates to SK-OV-3. In words: Growth inhibition of human SKOV3 cells after 72 hrs by CCK8 assay. In kind it is functional, cell-based. Particulars: SK-OV-3, 72 h. In outline: as §3
Data set [17] concerns HeLa. In words: Induction of autophagy in human HeLa cells assessed as increase in LC3-2 puncta level after 48 hrs by immunofluorescence staining based microscopic analysis. In kind it is functional, cell-based. The essentials:
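Cells were grown on glass coverslips and exposed to inhibitor for 48 h. They were fixed in 4% paraformaldehyde, permeabilized with 0.15% Triton X-100 and blocked in 4% BSA/PBS for 1 h. Anti-LC3B was applied overnight at 1:200, followed by FITC secondary and DAPI nuclear stain. LC3B-II puncta were counted by fluorescence microscopy.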

The test system of data set [18] is NCI-H460. In words: Growth inhibition of human H460 cells after 72 hrs by CCK8 assay. The data set is classed as functional, cell-based. Particulars: NCI-H460, 72 h. In outline:
as §3

The target of data set [19] is PI3-kinase p110-alpha/p85-alpha (Homo sapiens) (UniProt P27986+P42336). In words: Inhibition of full length recombinant human PI3K p110alpha/p85alpha at 1 uM relative to control. In kind it is protein-complex assay. In outline:
as §4

For data set [20], the species on record is Mus musculus. Put plainly: Inhibition of full length recombinant mouse p85alpha/PI3K p110alpha H1047R mutant at 1 uM relative to control. In outline:
as §4

Data set [21] is filed under the species Homo sapiens. In words: Inhibition of mTORC2 in human T47D cells assessed as reduction in AKT phosphorylation at Ser473 residues at 0.25 to 0.5 uM by Western blot analysis. The data set is classed as cell-based. In outline:
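Cells exposed to a range of compound concentrations; whole-cell lysates immunoblotted for phospho-AKT (Ser473) as the mTORC2 readout, alongside S6 and 4E-BP1 phosphorylation for mTORC1. Membranes blocked in 5% skim milk, primary antibodies overnight at 4 °C, peroxidase-conjugated anti-mouse or anti-rabbit IgG secondary, ECL detection. Rapamycin as comparator.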

The species entered for data set [22] is Homo sapiens. Put plainly: Inhibition of mTORC1 in human SiHa cells assessed as reduction in S6 phosphorylation at Ser 240/244 residues at 0.25 to 0.5 uM by Western blot analysis. The data set is classed as cell-based. The essentials: as §5
Data set [23] deals with HeLa. Put plainly: Inhibition of mTORC1 in human HeLa cells assessed as reduction in 4E-BP1 phosphorylation at Ser65 residues at 0.5 to 1 uM by Western blot analysis. In kind it is cell-based. The essentials:
as §5

Data set [24] deals with Serine/threonine-protein kinase mTOR (Homo sapiens, UniProt P42345). Put plainly: Inhibition of N-terminal FLAG-tagged recombinant human mTOR (1362 to end residues).

The term Cmax denotes the peak of the concentration-time curve. Broadly, the IC50 is the midpoint of a concentration-inhibition curve. As a reminder, the inhibition is the percentage by which the read-out fell short of the control. For orientation: half-life means the time needed for the level to fall by half in the phase considered. As a reminder, the bioavailability is dose-corrected exposure relative to a reference, in per cent. The low end stands for poor availability, the high end for good availability. As usually defined, the MRT inf is the average time that molecules of a dose stay in the body. For orientation: Tmax means the time from dosing to the highest level. In data set [1], `N#CCN1CCC(n2c(=O)cnc3cnc4ccc(-c5ccc(N)nc5)cc4c32)CC1` came in with a Cmax of 4470 ng/mL. Also, the outcome in data set [2] and in data set [15] was Active. In addition, the half-inhibitory concentration (IC50) in [3] stood at 0.205 µM; in [16] it was 1.85 µM; in [18], 1.78 µM; in data set [24] it was 0.007 µM. Besides, the inhibition in data set [4] was determined as 9%; in [8], 5%; in [19], 10%; in [20] it was 7%. In addition, the inhibition entry in data set [5], in data set [7], in [9], in data set [21], in [22] and in data set [23] was “Active” throughout. Moreover, the Activity result in data set [6], in data set [12] and in [17] was “Dose-dependent effect” each time. In addition, in [10], the half-life is 9.98 h. The bioavailability in data set [11] worked out at 43.5%. In addition, the mean residence time MRT inf in [13] was found to be 16.3 h. The Tmax in data set [14] worked out at 3 h.
